MC4R ag barr: MC4R agonists recruiting beta-arrestin, primary screen, cell-based, luminescence, agonist arm of biased-ligand search; Melanocortin receptor 4 (Homo sapiens), P32245; U2OS MC4R beta-arrestin complementation; percent of melanotan II response, DMSO zero; activation, % at 8.9 µM; 0.98% of 360,000 active;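 active = activation above a per-plate cutoff, the mean activation of sample wells on that plate plus 3 SD, cut at about 8% in these data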
Hep lipid drop: inhibitors of hepatocyte lipid droplet formation, primary screen, imaging, high-throughput imaging, BODIPY stain; inhibition, % at 6.5 µM; AID 1656, 2009; AML12 mouse hepatocytes, oleate lipid droplets; 0.4% of 240,000 active;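 active = lipid droplet intensity inhibited by at least 50%, with more than 500 cells counted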
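Material – mouse AML12 hepatocyte cell line, fixed after treatment · Compound dosing – one dose, 6.5 µM compound · Times – compound with oleate, overnight · Measured by – Image-based BODIPY and DAPI two-channel analysis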
MC4R antag cAMP: MC4R antagonists of cAMP signaling, primary screen, cell-based, TR-FRET, antagonist arm of biased-ligand search; Melanocortin receptor 4 (Homo sapiens), P32245; MC4R-expressing cells, MTII-stimulated cAMP, LANCE TR-FRET; inhibition, % at 6.5 µM; 0.48% of 360,000 active; AID 540295, 2011;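 active = inhibition above its plate's cutoff, the mean of tested wells on that plate plus 3 SD, cut at about 29% in these data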
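system = U2OS cells with stable human MC4R expression | also added = Melanotan II challenge after compound preincubation | dosing = one concentration, 6.5 µM nominal | incubation = compound 30 min, challenge 1 h, detection 1 h | measured by = TR-FRET with Eu-cAMP and labeled anti-cAMP, 671 nm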
PREPL inh: PREPL enzyme inhibitors, primary screen, biochemical, fluorescence polarization | 0.68% of 320,000 active | recombinant PREPL, fluorescence polarization activity-based probe | inhibition, % at 5.96 µM; in the data active = inhibition above about 43%
m5-HT2A agonist: mouse Htr2a agonists via beta-arrestin recruitment, primary screen, cell-based, luminescence. CHO-K1 mHTR2A beta-arrestin complementation; percent of 30 µM serotonin response. activation, % at 7.6 µM. 0.66% of 360,000 active;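 active = activation above a run cutoff, the mean activation of all tested compounds plus 3 SD, cut at about 14% in these data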
Target sequence (P35363 whole entry, looked up): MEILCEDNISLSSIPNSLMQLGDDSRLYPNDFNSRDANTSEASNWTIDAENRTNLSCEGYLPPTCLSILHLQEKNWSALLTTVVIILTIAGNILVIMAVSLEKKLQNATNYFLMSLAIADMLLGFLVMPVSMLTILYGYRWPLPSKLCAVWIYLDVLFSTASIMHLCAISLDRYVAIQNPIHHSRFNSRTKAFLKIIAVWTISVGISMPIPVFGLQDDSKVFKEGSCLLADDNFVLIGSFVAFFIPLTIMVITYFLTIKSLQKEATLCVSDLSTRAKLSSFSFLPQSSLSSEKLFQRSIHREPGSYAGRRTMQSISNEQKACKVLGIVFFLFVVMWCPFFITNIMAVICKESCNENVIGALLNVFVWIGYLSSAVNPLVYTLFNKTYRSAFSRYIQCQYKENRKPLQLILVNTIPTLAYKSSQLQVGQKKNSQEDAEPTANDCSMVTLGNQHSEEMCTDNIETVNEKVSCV
NTR1 ag: agonists of human NTR1, primary screen, imaging, U2OS cells, beta-arrestin-GFP, high content. Neurotensin receptor type 1 (Homo sapiens), P30989. NTR1-U2OS beta-arrestin-GFP spot imaging, agonist mode. activation, % at 20 µM. 0.17% of 330,000 active. AID 493036, 2011;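 active = activation at or above 40% of the spot to cytoplasm intensity ratio, with at least 20 cells analyzed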
Of the large screens only hits and unclear results are named; the others gave an inactive call. This is a sample that favours compounds with a hit; in the whole collection about 2.7% have one here.

O=C1CCCCC1C(Nc1ccc(Br)cc1)c1ccccc1 (configuration not stated)	none
O=C(C[C@H]1C[C@H](C(=O)N2CCCCC2)[C@@]2(CCc3ccccc3)c3[nH]c4ccc(Cl)cc4c3CCN2C1=O)NCCC1=CCCCC1	none (no result: Hep lipid drop, PREPL inh)
CCC(=O)N1CCCc2cc(S(=O)(=O)N3CCN(c4ncccn4)CC3)ccc21	m5-HT2A agonist 21 (no result: Hep lipid drop)
O=C(COC(=O)/C=C/c1ccco1)NCCc1ccccc1	none
C#CC(C)(C)NC(=O)c1ccc(-c2ccccc2F)cc1	none
CCN1C(=O)/C(=C/c2ccc(N3CCCC3)cc2)NC1=S	Hep lipid drop 64.8
COc1ccc(C)c2sc(N(CCCN(C)C)C(=O)c3ccc(S(=O)(=O)N4CCc5ccccc5C4)cc3)nc12	MC4R ag barr 37 (no result: Hep lipid drop, NTR1 ag)
CC(C)c1nnc(SCC(=O)NC2CCCCC2)n1C	none
Cc1cccc(NS(=O)(=O)c2ccc(C)c(C(=O)NNC(=O)c3csc(N4CCOCC4)n3)c2)c1	none (no result: Hep lipid drop, PREPL inh, NTR1 ag)
CCC(CC)NC(=O)Cc1ccc(F)cc1	none
CCOC(=O)c1nc(C)nc(Sc2n[nH]c(-c3ccc(C(C)(C)C)cc3)n2)c1C	MC4R ag barr 9.3
CCOc1ccccc1C(=O)Nc1ccc2nc(N3CCN(c4ncccn4)CC3)cc(C)c2c1	none (no result: MC4R ag barr, Hep lipid drop, MC4R antag cAMP, m5-HT2A agonist)
O=C(CN1CCN(C/C=C/c2ccccc2)CC1)Nc1cc([N+](=O)[O-])ccc1Cl	PREPL inh 49
CCNC(=O)NC(=O)CSc1nc2ccccc2n1CCOC	none (no result: Hep lipid drop)
CCc1ccc(C(O)c2ncc(-c3ccc(C(F)(F)F)cc3)[nH]2)cc1 (configuration not stated)	MC4R ag barr 9.2 (no result: Hep lipid drop, PREPL inh, NTR1 ag)
Cc1ccc(NC(=O)Nc2nnc(Cc3ccc([N+](=O)[O-])cc3)s2)cc1	MC4R ag barr 9.3
c1ccc2c(Nc3nc(N4CCOCC4)c4ccccc4n3)cccc2c1	PREPL inh 53
CNC(=O)c1c(NC(=O)c2ccc(S(=O)(=O)N3CCCC3)cc2)sc2c1CCN(C(C)C)C2	PREPL inh 44 (no result: MC4R ag barr, MC4R antag cAMP, m5-HT2A agonist)
CC(c1ccc(O)cc1)(c1ccc(O)cc1)c1ccc(CCBr)cc1	MC4R ag barr 18
Cc1nc(NC(=O)c2ccco2)sc1-c1csc(Nc2ccc(Cl)cc2Cl)n1	MC4R ag barr 8.5 (no result: Hep lipid drop)
COc1ccc2[nH]cc(CCNC(=S)NC3CCCC3)c2c1	none
O=C(N/N=C/c1ccco1)c1cc(Br)ccc1OCc1ccccc1	MC4R ag barr 9.4
O=C(NCC(c1ccco1)N1CCN(c2ccc(F)cc2)CC1)OCc1ccccc1 (configuration not stated)	MC4R ag barr 8.3
Cc1ccc(C(=O)n2nc(-c3ccco3)nc2N)cc1	none (no result: Hep lipid drop)
COc1ccc(N2CCN(S(=O)(=O)c3cccc(C(F)(F)F)c3)CC2)cc1	none
O=C1CN(C(=O)c2ccc(Br)o2)C(c2ccccc2)c2cc(Br)ccc2N1 (configuration not stated)	none (no result: Hep lipid drop)
CCOC(=O)c1[nH]c2ccc(Cl)cc2c1NC(=O)c1nonc1C	MC4R ag barr 8.9 (no result: Hep lipid drop)
CCCCCCN1C[C@@H](n2cc(C3CC3)nn2)[C@H](O)C[C@@H]1c1ccc(OC)cc1	none (no result: Hep lipid drop, PREPL inh, NTR1 ag)
CCCC(=O)Nc1sc(C(=O)Nc2cccc(N)c2)c(C)c1C(=O)OC	none
COc1ccccc1N(C(=O)CCl)c1cn(C(C)=O)c2ccccc12	MC4R ag barr 8.6
FC(F)(F)c1nc(NCc2ccccc2)c2nnn(Cc3ccccc3)c2n1	MC4R ag barr 8.4
CC(NC(=O)C(=O)NCCc1c[nH]c2ccccc12)c1ccccc1 (configuration not stated)	none
CCOC1=C2[C@@H](CN(S(=O)(=O)c3ccc(C)cc3)[C@H]2c2ccccc2F)[C@H]2C(=O)N(CC)C(=O)[C@H]2C1	none (no result: MC4R ag barr, Hep lipid drop, MC4R antag cAMP, PREPL inh, NTR1 ag)
CO/N=C(\C(=O)N[C@@H]1C(=O)N2C(C(=O)O)=C(COC(N)=O)CS[C@H]12)c1ccco1	m5-HT2A agonist 15
COCCN1C(=O)CCC1(C)c1nnnn1-c1ccc2ccccc2c1 (configuration not stated)	none (no result: MC4R ag barr, Hep lipid drop, MC4R antag cAMP, PREPL inh, NTR1 ag)
COc1ccc(NC(=O)c2ccc(NC3CC(=O)N(c4ccc(C)cc4C)C3=O)cc2)cc1 (configuration not stated)	MC4R ag barr 8.2
Cc1cc(S(=O)(=O)Nc2c(NC3CCCCC3)c3ccccc3oc2=O)ccc1F	MC4R ag barr 8.4
O=C(Cc1ccc(Cl)cc1)Nc1ccc2c(c1)C(=O)NC2=O	none
COc1cc(NC(=O)COC(=O)CO/N=C(\C)c2ccc3c(c2)OCO3)cc(OC)c1	none (no result: Hep lipid drop)
CC1CCN(S(=O)(=O)c2ccc(NC(=O)Cn3nnc(-c4ccccc4)n3)cc2)CC1	MC4R ag barr 37 (no result: Hep lipid drop)
CCC(=O)NC(Nc1c(C)n(C)n(-c2ccccc2)c1=O)C(Cl)(Cl)Cl (configuration not stated)	none
CC(CCc1ccccc1)NC(=O)CN1CCOc2ccccc21 (configuration not stated)	none (no result: Hep lipid drop)
CC1CCCN(C2=C(NS(=O)(=O)c3ccc(Cl)cc3)C(=O)c3ccccc3C2=O)C1 (configuration not stated)	Hep lipid drop 57
NC(=O)c1ccc(NC(=O)CCN2C(=O)c3ccccc3C2=O)cc1	none
CCN(CC)c1ccc2c(-c3ccc(S(=O)(=O)O)cc3S(=O)(=O)[O-])c3ccc(=[N+](CC)CC)cc-3oc2c1	MC4R antag cAMP 50.3, PREPL inh active
Cc1ccc2nc(C)c3c(c2c1)COC3	none
O=C(Nc1ccc(Cl)cc1Cl)c1cccc(N2C(=O)C=CC2=O)c1	MC4R antag cAMP 57 (no result: Hep lipid drop)
COc1ccc(-c2cc(C(=O)Nc3cc(OC)c(OC)c(OC)c3)[nH]n2)c(C)c1	none (no result: Hep lipid drop, PREPL inh, NTR1 ag)
Cc1cc(C)c(C(=O)Cn2nc(C(=O)O)c3ccccc3c2=O)cc1C	none
O=C(CNc1ccc2c(c1)OCO2)N/N=C\c1ccccc1Cl	PREPL inh 50.1
Cc1ccc(O)c(NC2=C(Cl)C(=O)N(Cc3ccccc3)C2=O)c1	MC4R ag barr 8.7 (no result: PREPL inh, NTR1 ag)
c1ccc(CC[C@@H]2CC[C@@H](CCc3ccccc3)N2)cc1	MC4R ag barr 8.4 (no result: Hep lipid drop)
CCOc1ccc(CCNC(=O)CN2CCN(Cc3ccccc3F)C2=O)cc1OCC	none (no result: Hep lipid drop)
CCOC(=O)c1c(C)c(C(=O)NCc2ccc3c(c2)OCO3)c(C)n1CC	none
Cc1cccc(NC(=O)COC(=O)c2cccc3c2C(=O)c2ccccc2C3=O)c1C	PREPL inh 59.1
C#CCOCCOCCOCCNc1nc(N2CCN(C(=O)CCCCCCCCCCNC(=O)[C@H]([C@@H](C)CC)n3cc(CCCCN=C(N)N)nn3)CC2)nc(N2CCN(C(=O)CCCCCCCCCCNC(=O)[C@H](CCCN=C(N)N)n3cc(C[C@@H](C)CC)nn3)CC2)n1	PREPL inh 69 (no result: MC4R ag barr, Hep lipid drop, MC4R antag cAMP, m5-HT2A agonist)
